# Calls of active or inactive are those of the source. The rule behind the calls is not given here.
# Columns and labels:
# [1] = Metabolic satbility in mouse liver microsomes assessed as compound remaining at 1 uM after 60 min in the absence of NADPH; format: ADME, Microsome; conditions: read-out: Stability
# NCI-H522 = assay: Cytotoxicity against human NCI-H522 cells assessed cell growth; format: functional
# Homo sapiens [2] = species on record: Homo sapiens; assay: Protein binding in human plasma at 10 uM; conditions: read-out: PPB (converted)
# [3] = Unbound fraction in mouse plasma at 1 uM; format: ADME, cell-free
# IGROV-1 = assay: Cytotoxicity against human IGROV1 cells assessed cell growth; format: functional
# [4] = Metabolic stability in human liver microsomes assessed as compound metabolized at 1 uM in the presence of NADPH; format: ADME, Microsome; conditions: read-out: Activity
# Nucleic Acid = assay: Displacement of ethidium bromide from DNA; format: nucleic-acid assay
# Candida albicans = assay: Antifungal activity against Candida albicans 44506 after 24 hrs by broth dilution assay; format: functional; conditions: Candida albicans, 44506, 24 h
# Summary of the method: (§1)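 Broth microdilution in microtiter format at a seeding density of 10^3/mL. C. albicans was grown in Sabouraud dextrose broth; S. aureus and P. aeruginosa in cation-supplemented Mueller-Hinton broth. Incubated at 37°C, with growth scored after 24 h. MIC taken as the lowest concentration giving complete growth inhibition.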
# PANC-1 [5] = assay: Cytotoxicity against human PANC1 cells; format: functional, cell-based
# Summary of the method: (§2)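 IC50 value derived from at least three separate assay runs per sample.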
# Malme-3M = assay: Cytotoxicity against human MALME-3M cells assessed cell growth; format: functional
# Staphylococcus aureus = assay: […] activity against methicillin resistant Staphylococcus aureus 700787 after 24 hrs by broth dilution assay; format: functional; conditions: Staphylococcus aureus, 700787, 24 h; summary of the method: as §1
# ACHN = assay: Cytotoxicity against human ACHN cells assessed cell growth; format: functional
# [6] = Permeability at 50 uM at pH 7.4 by PAMPA; format: ADME; conditions: read-out: permeability
# HL-60(TB) = assay: Cytotoxicity against human HL-60(TB) cells assessed cell growth; format: functional; summary of the method: as §2
# [7] = Permeability at 50 uM at pH 6.2 by PAMPA
# [8] = Metabolic stability in mouse liver microsomes assessed as compound metabolized at 1 uM in the presence of NADPH; format: ADME, Microsome; conditions: read-out: Activity
# [9] = Stability in PBS at 40 uM after 3 hrs; format: physicochemical; conditions: read-out: Stability
# UACC-62 = assay: Cytotoxicity against human UACC62 cells assessed cell growth; format: functional
# TK-10 = assay: Cytotoxicity against human TK10 cells assessed cell growth; format: functional
# [10] = Solubility at pH 5; format: physicochemical; conditions: buffer
# SN12C = assay: Cytotoxicity against human SN12C cells assessed cell growth; format: functional
# SK-MEL-2 = assay: Cytotoxicity against human SK-MEL-2 cells assessed cell growth; format: functional
# A549 = assay: Cytotoxicity against human A549 cells; format: functional, cell-based; summary of the method: as §2
# SW-620 = assay: Cytotoxicity against human SW620 cells assessed cell growth; format: functional
# SF-268 = assay: Cytotoxicity against human SF268 cells assessed cell growth; format: functional
# Homo sapiens [11] = species on record: Homo sapiens; assay: Stability in human plasma assessed as compound remaining at 40 uM after 3 hrs in presence of PBS and inorganic phosphate buffer
# Pseudomonas aeruginosa = assay: […] activity against […] aeruginosa 27853 after 24 hrs by broth dilution assay; format: functional; conditions: Pseudomonas aeruginosa, 27853, 24 h; summary of the method: as §1
# [12] = Protein binding in mouse plasma at 1 uM; format: ADME, cell-free; conditions: read-out: PPB (converted)
# DU-145 = assay: Cytotoxicity against human DU145 cells assessed cell growth; format: functional
# [13] = Unbound fraction in mouse plasma at 10 uM; format: ADME, cell-free
# EKVX = assay: Cytotoxicity against human EKVX cells assessed cell growth; format: functional
# [14] = Solubility at pH 7.4; format: physicochemical; conditions: buffer
# [15] = Metabolic satbility in human liver microsomes assessed as compound remaining at 1 uM after 60 min in the presence of NADPH; format: ADME, Microsome; conditions: read-out: Stability
# [16] = Stability in mouse plasma assessed as compound remaining at 40 uM after 3 hrs in presence of PBS and inorganic phosphate buffer; format: ADME, cell-free; conditions: read-out: Activity
# NCI-H322M = assay: Cytotoxicity against human NCI-H322M cells assessed cell growth; format: functional
# PANC-1 [17] = assay: Cell cycle arrest in human PANC1 cells assessed as accumulation of cells at G1 phase at <=46.5 after 24 hrs by propidium iodide staining method; format: functional, cell-based
# Summary of the method: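 PANC-1 cells in RPMI 1640 with 10% FBS, HEPES, antibiotics, glutamine, pyruvate and glucose, at 37°C in 5% CO2, exposed to varying compound concentrations for 24 h alongside methanol vehicle and paclitaxel positive controls. Cells then ethanol-fixed and stained with 0.02 mg/mL propidium iodide plus 0.1 mg/mL RNase A. Flow cytometry collected 10,000 events per sample, and DNA histograms were modelled for phase distribution.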
# M14 = assay: Cytotoxicity against human M14 cells assessed cell growth; format: functional
# Homo sapiens [18] = species on record: Homo sapiens; assay: Unbound fraction in human plasma at 1 uM
# T47D = assay: Cytotoxicity against human T47D cells assessed cell growth; format: functional
# MDA-MB-435 = assay: Cytotoxicity against human MDA-MB-435 cells assessed cell growth; format: functional
# OVCAR-4 = assay: Cytotoxicity against human OVCAR4 cells assessed cell growth; format: functional
# [19] = Metabolic satbility in mouse liver microsomes assessed as compound remaining at 1 uM after 60 min in the presence of NADPH; format: ADME, Microsome; conditions: read-out: Stability
# CCRF-CEM = assay: Cytotoxicity against human CCRF-CEM cells assessed cell growth; format: functional
# SK-OV-3 = assay: Cytotoxicity against human SKOV3 cells assessed cell growth; format: functional
# MCF7 = assay: Cytotoxicity against human MCF7 cells assessed cell growth; format: functional
# DLD-1 = assay: Cytotoxicity against human DLD1 cells; format: functional, cell-based; summary of the method: as §2
structure (smiles),measurement,setting,value
CC(=O)N(C)CCc1cc(Br)c(OCCCNc2ncn(C)c3ncnc2-3)c(Br)c1 [APHROCALLISTIN],"remaining at 1 h, 1 µM",[1],103%
same,Activity,NCI-H522,36.6%
same,fraction unbound at 10 µM,Homo sapiens [2],0.103
same,fraction unbound at 1 µM,[3],0.15
same,Activity,IGROV-1,64.84%
same,metabolised at 1 µM,[4],96.9%
same,Activity,Nucleic Acid,inactive
same,MIC,Candida albicans,250 µg/mL
same,IC50,PANC-1 [5],22.8 µM
same,Activity,Malme-3M,76.4%
same,MIC,Staphylococcus aureus,250 µg/mL
same,Activity,ACHN,69.23%
same,Papp at 50 µM,[6],321 ×10⁻⁶ cm/s
same,Activity,HL-60(TB),39.94%
same,Papp at 50 µM,[7],201 ×10⁻⁶ cm/s
same,metabolised at 1 µM,[8],98.6%
same,"remaining at 3 h, 40 µM",[9],99.7%
same,Activity,UACC-62,79.32%
same,Activity,TK-10,89.47%
same,solubility,[10],> 267 µg/mL
same,Activity,SN12C,92.68%
same,Activity,SK-MEL-2,71.47%
same,IC50,A549,15.9 µM
same,Activity,SW-620,89.87%
same,Activity,SF-268,97.87%
same,"remaining at 3 h, 40 µM",Homo sapiens [11],76.6%
same,MIC,Pseudomonas aeruginosa,> 500 µg/mL
same,fraction unbound at 1 µM,[12],0.15
same,Activity,DU-145,102.31%
same,fraction unbound at 10 µM,[13],0.309
same,Activity,EKVX,45.38%
same,solubility,[14],> 267 µg/mL
same,"remaining at 1 h, 1 µM",[15],3.08%
same,"remaining at 3 h, 40 µM",[16],79.6%
same,Activity,NCI-H322M,76.48%
same,Activity,PANC-1 [17],Active
same,Activity,M14,73.49%
same,fraction unbound at 1 µM,Homo sapiens [18],0.044
same,Activity,T47D,26.91%
same,Activity,MDA-MB-435,62.57%
same,Activity,OVCAR-4,33.32%
same,"remaining at 1 h, 1 µM",[19],1.44%
same,Activity,CCRF-CEM,80.24%
same,Activity,SK-OV-3,94.44%
same,Activity,MCF7,39.83%
same,IC50,DLD-1,7.5 µM
